This note sets out measurements from ChEMBL document CHEMBL1142952, “Design, synthesis, and activity of 2-imidazol-1-ylpyrimidine derived inducible nitric oxide synthase dimerization inhibitors” (J Med Chem, 2007).

The source made the active and inactive calls. The rule behind the calls is not given here. Bounds are passed on as bounds.

The target in test [1] is Nitric oxide synthase, inducible (Homo sapiens, UniProt P35228). Put plainly: Inhibition of cytokine-induced iNOS expressed in human A172 cells assessed as inhibition of NO formation. The test is classed as cell-based, A 172.
Nitric oxide synthase, inducible, sequence (P35228 whole entry): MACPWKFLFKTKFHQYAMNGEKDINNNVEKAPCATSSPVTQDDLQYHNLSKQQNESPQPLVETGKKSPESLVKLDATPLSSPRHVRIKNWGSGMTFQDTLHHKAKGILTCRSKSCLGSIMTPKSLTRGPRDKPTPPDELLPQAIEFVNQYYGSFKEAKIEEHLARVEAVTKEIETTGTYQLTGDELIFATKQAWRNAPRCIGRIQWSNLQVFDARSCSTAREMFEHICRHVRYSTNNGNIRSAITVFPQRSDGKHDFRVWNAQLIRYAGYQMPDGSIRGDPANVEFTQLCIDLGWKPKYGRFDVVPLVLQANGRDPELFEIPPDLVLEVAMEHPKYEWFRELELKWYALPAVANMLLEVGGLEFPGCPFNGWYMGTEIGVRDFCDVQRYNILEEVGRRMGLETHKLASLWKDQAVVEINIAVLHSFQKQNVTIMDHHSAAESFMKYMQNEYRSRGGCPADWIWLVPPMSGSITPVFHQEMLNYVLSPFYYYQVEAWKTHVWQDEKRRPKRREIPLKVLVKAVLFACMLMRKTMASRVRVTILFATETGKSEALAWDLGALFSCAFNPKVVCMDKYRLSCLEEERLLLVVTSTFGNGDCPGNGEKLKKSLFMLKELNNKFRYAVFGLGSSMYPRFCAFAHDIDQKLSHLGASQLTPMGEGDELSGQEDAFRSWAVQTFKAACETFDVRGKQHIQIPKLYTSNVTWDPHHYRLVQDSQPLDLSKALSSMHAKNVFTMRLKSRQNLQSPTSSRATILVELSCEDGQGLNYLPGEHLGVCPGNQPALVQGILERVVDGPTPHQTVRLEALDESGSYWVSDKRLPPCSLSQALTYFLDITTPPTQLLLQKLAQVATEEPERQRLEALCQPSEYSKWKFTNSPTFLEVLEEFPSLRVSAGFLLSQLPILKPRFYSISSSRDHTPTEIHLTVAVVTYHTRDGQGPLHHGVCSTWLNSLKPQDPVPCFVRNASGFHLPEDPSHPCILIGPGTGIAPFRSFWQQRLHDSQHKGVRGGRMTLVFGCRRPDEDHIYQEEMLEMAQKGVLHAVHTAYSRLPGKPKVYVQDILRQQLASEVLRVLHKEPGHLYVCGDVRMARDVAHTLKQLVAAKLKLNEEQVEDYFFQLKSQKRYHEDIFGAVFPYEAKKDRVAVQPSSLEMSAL
In test [2] the target is Nitric oxide synthase, inducible (Rattus norvegicus) (UniProt Q06518). As to the kind of experiment: Activity against rat cerebellum iNOS upto 1 uM.
Nitric oxide synthase, inducible (Rattus norvegicus), sequence (Q06518 whole entry): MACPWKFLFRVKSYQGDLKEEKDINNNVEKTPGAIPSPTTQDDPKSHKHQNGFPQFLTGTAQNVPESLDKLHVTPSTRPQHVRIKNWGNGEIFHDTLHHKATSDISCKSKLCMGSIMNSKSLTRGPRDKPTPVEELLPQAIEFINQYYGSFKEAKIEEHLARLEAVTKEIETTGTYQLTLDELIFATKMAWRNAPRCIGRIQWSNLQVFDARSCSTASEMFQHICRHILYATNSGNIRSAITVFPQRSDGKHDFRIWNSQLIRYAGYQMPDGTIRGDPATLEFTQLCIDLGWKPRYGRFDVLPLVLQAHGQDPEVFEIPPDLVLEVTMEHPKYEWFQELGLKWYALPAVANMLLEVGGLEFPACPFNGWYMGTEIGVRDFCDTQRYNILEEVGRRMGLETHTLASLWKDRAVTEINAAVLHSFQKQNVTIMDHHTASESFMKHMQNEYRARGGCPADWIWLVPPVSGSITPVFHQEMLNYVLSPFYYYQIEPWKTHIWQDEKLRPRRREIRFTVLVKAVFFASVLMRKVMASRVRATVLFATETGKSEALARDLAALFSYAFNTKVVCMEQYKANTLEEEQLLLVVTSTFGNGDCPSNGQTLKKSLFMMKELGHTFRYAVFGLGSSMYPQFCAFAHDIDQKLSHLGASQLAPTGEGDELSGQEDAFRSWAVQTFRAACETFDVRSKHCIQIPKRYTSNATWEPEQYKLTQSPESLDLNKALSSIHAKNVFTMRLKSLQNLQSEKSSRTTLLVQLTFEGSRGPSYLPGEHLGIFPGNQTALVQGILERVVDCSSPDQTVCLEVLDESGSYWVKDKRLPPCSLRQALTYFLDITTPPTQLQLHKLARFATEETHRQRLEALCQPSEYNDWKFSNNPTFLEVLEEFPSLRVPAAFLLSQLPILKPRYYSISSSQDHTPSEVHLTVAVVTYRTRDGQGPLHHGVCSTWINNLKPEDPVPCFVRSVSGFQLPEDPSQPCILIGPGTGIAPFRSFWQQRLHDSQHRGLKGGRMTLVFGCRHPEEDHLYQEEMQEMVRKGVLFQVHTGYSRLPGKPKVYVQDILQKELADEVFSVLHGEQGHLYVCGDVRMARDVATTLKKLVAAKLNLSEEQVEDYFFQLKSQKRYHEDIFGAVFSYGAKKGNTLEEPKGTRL
A short description of test [3]: Inhibition of vaccinia virus system-induced human NOS expressed in BSC1 cells. The format is cell-based. The note with it: bsc-1.
In test [4] the test system is BSC-1. Put plainly: Selectivity ratio, IC50 for ecNOS/IC50 for iNOS using vaccinia virus-induced system in BSC1 cells. The format is cell-based. As to conditions: Homo sapiens. Put shortly:
(§1)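 For each compound, the IC50 against bcNOS (b/i) or ecNOS (e/i) is divided by the iNOS IC50 from the same BSC-1 vaccinia system.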

Test [5] deals with BSC-1. As to the kind of experiment: Selectivity ratio, IC50 for bcNOS/IC50 for iNOS using vaccinia virus-induced system in BSC1 cells. The test is classed as cell-based. The note with it: Homo sapiens. An outline of the steps:
as §1

In general, IC50 refers to the concentration that gives 50% inhibition. For `CC(C)OC(=O)N1CCN(c2ccnc(-n3ccnc3)n2)C(CC(=O)NCc2ccc3c(c2)OCO3)C1` (stereo not given), the half-inhibitory concentration (IC50) in test [1] was 1 nM; in test [3] it was 24 nM. In addition, the outcome in test [2] was inactive. In addition, the Ratio IC50 in the test on BSC-1 [4] is 800; in the test with BSC-1 [5], 4.
As for `O=C(CC1COCCN1c1ccnc(-n2ccnc2)n1)NCc1ccc2c(c1)OCO2` (stereo not given), in test [1], the 50% inhibitory concentration (IC50) worked out at 0.5 nM. For the same compound, in test [2], the outcome was inactive.
For the compound `O=C(CC1CCCCN1c1ccnc(-n2ccnc2)n1)NCc1ccc(Cl)cc1` (stereo not given), in test [2], the result was inactive. Further, the half-maximal inhibitory concentration (IC50) in test [3] was determined as 160 nM.
For `Cc1cc(N2CCN(S(C)(=O)=O)C(CC(=O)NCc3ccc4c(c3)OCO4)C2)nc(-n2ccnc2)n1` (stereo not given), the IC50 was 12 nM in test [1] and greater than 1000 nM in test [3]. In addition, the result in test [2] was inactive.
`CN(Cc1ccccc1)C(=O)CC1CCCCN1c1ccnc(-n2ccnc2)n1` (stereo not given): the outcome in test [2] was inactive.
As for `O=C(CC1CN(C(=O)c2ccccc2)CCN1c1ccnc(-n2ccnc2)n1)NCc1ccc2c(c1)OCO2` (stereo not given), the IC50 amounted to 0.5 nM in test [1] and 85 nM in test [3]. Further, the result in test [2] was inactive. For the same compound, the Ratio IC50 in the test on BSC-1 [4] amounted to 220; in the test with BSC-1 [5], 4.
The corresponding values for `O=C(CC1CN(C(=O)Oc2ccccc2)CCN1c1ccnc(-n2ccnc2)n1)NCc1ccc2c(c1)OCO2` (stereo not given) are 1.4 nM, 16 nM, “inactive”, 700 and 5.
For the compound `Cc1cc(N2CCNC(CC(=O)NCc3ccc4c(c3)OCO4)C2)nc(-n2ccnc2)n1` (stereo not given), the concentration for half-maximal inhibition (IC50) was 100 nM in test [1] and greater than 1000 nM in test [3]. In test [2], the outcome was inactive.
For `CS(=O)(=O)N1CCN(c2ccnc(-n3ccnc3)n2)C(CC(=O)NCc2ccc3c(c2)OCO3)C1` (stereo not given), the 50% inhibitory concentration (IC50) in test [1] was 0.7 nM; in test [3] it was 74 nM. In addition, the outcome in test [2] was inactive. Besides, the Ratio IC50 with BSC-1 [4] was greater than 1000; in the test on BSC-1 [5], 12.
Consider `O=C(CC1CCCCN1c1ccnc(-n2ccnc2)n1)NCc1ccc2c(c1)OCO2` (stereo not given), for which the concentration for half-maximal inhibition (IC50) worked out at 0.5 nM in test [1] and 7 nM in test [3]. In test [2], the result was inactive. The values for the Ratio IC50 in the test with BSC-1 [4] and in the test with BSC-1 [5] were 520 and 5, respectively.
The corresponding values for `O=C(CC1CN(C(=O)NCc2ccccc2)CCN1c1ccnc(-n2ccnc2)n1)NCc1ccc2c(c1)OCO2` (stereo not given) are 0.96 nM, 72 nM, “inactive”, 490 and 4.
As to `COC(=O)N1CCN(c2ccnc(-n3ccnc3)n2)[C@H](CC(=O)NCc2ccc3c(c2)OCO3)C1`, the IC50 in test [1] is 34 nM; in test [3] it was greater than 1000 nM. Further, in test [2], the result was inactive.
As for `COc1ccccc1CNC(=O)CC1CCCCN1c1ccnc(-n2ccnc2)n1` (stereo not given), in test [2], the result was inactive. In test [3], this compound gave a half-maximal inhibitory concentration (IC50) of 500 nM.
On to `O=C(CC1CCCCN1c1cc(C(F)(F)F)nc(-n2ccnc2)n1)NCc1ccc2c(c1)OCO2` (stereo not given), for which the values for the IC50 in test [1] and in test [3] were 180 nM and 320 nM, respectively. In test [2], the result was inactive. Also, the Ratio IC50 was greater than 310 in the test on BSC-1 [4] and greater than 31 with BSC-1 [5].
The corresponding values for `O=C(CC1CN(Cc2cccc3ccccc23)CCN1c1ccnc(-n2ccnc2)n1)NCc1ccc2c(c1)OCO2` (stereo not given) are 69 nM, 120 nM, “inactive”, 40 and 7.
The corresponding values for `O=C(CC1CCCCN1c1ccnc(-n2ccnc2)n1)NCc1ccc(OC(F)(F)F)cc1` (stereo not given) are 19 nM, 140 nM, “inactive”, 220 and 5.
In the case of `O=C(CC1CCCCN1c1ccnc(-n2ccnc2)n1)NCc1ccc(C(F)(F)F)cc1` (stereo not given), the IC50 in test [1] was determined as 150 nM; in test [3], 260 nM. Moreover, the result in test [2] was inactive. The Ratio IC50 with BSC-1 [4] was 70; in the test with BSC-1 [5] it was 3.
The corresponding values for `O=C(CC1CCCCN1c1cc(-n2ccnc2)ncn1)NCc1ccc2c(c1)OCO2` (stereo not given) are 10 nM, 100 nM, “inactive”, greater than 1000 and 19.
For `O=C(CC1CCCCN1c1ccnc(-n2ccnc2)n1)NCc1ccc([N+](=O)[O-])cc1` (stereo not given) the same measures were 168 nM, 940 nM, “inactive”, 74 and greater than 10.
For `O=C(CC1CN(Cc2ccco2)CCN1c1ccnc(-n2ccnc2)n1)NCc1ccc2c(c1)OCO2` (stereo not given) the same measures were 0.58 nM, 13 nM, “inactive”, 1100 and 2.
With `CS(=O)(=O)c1ccc(CNC(=O)CC2CCCCN2c2ccnc(-n3ccnc3)n2)cc1` (stereo not given), the outcome in test [2] was inactive. Also, it took 940 nM to reach half-maximal inhibition in test [3] (IC50).
`O=C(CC1CN(C(=O)Nc2ccccc2)CCN1c1ccnc(-n2ccnc2)n1)NCc1ccc2c(c1)OCO2` (stereo not given): the results for the half-inhibitory concentration (IC50) in test [1] and in test [3] were 0.87 nM and 25 nM, respectively. Also, the result in test [2] was inactive. Besides, the Ratio IC50 in the test with BSC-1 [4] was 350; with BSC-1 [5], 3.
For `COC(=O)N1CCN(c2cc(C)nc(-n3ccnc3)n2)CC1CC(=O)NCc1ccc2c(c1)OCO2` (stereo not given) the same measures were 5.4 nM, 420 nM, “inactive”, greater than 200 and 50.
For `O=C(CC1CN(c2cccc(F)n2)CCN1c1ccnc(-n2ccnc2)n1)NCc1ccc2c(c1)OCO2` (stereo not given) the same measures were 0.28 nM, 10 nM, “inactive”, 850 and 6.
Consider `O=C(CC1CN(C(=O)OCc2ccccc2)CCN1c1ccnc(-n2ccnc2)n1)NCc1ccc2c(c1)OCO2` (stereo not given), for which the IC50 worked out at 0.8 nM in test [1] and 18 nM in test [3]. Further, in test [2], the outcome was inactive. The Ratio IC50 was 660 in the test with BSC-1 [4] and 7 with BSC-1 [5].
Consider `Nc1ccc(CNC(=O)CC2CCCCN2c2ccnc(-n3ccnc3)n2)cc1` (stereo not given), for which, in test [2], the result was inactive. Also, in test [3], the half-maximal inhibitory concentration (IC50) is 850 nM.
On to `CCOC(=O)CN1CCN(c2ccnc(-n3ccnc3)n2)C(CC(=O)NCc2ccc3c(c2)OCO3)C1` (stereo not given), for which the concentration for half-maximal inhibition (IC50) amounted to 0.93 nM in test [1] and 4.9 nM in test [3]. Besides, in test [2], the result was inactive. Also, the figures for the Ratio IC50 in the test on BSC-1 [4] and with BSC-1 [5] were 1700 and 5, respectively.
`CS(=O)(=O)Nc1ccc(CNC(=O)CC2CCCCN2c2ccnc(-n3ccnc3)n2)cc1` (stereo not given): the result in test [2] was inactive. In test [3], this compound showed an IC50 greater than 1000 nM.
Regarding `Cc1cc(N2CCN(C(=O)C(C)C)[C@@H](CC(=O)NCc3ccc4c(c3)OCO4)C2)nc(-n2ccnc2)n1`, the IC50 was 300 nM in test [1] and greater than 1000 nM in test [3]. Moreover, the result in test [2] was inactive.
Consider `O=C(CC1CCCCN1c1cccc(-n2ccnc2)c1)NCc1ccc2c(c1)OCO2` (stereo not given), for which, in test [1], the IC50 was 77 nM. Moreover, the result in test [2] was inactive.
For `CNC(=O)CC1CCCCN1c1ccnc(-n2ccnc2)n1` (stereo not given) the same measures were greater than 100 nM and “inactive”.
For `O=C(CC1CCCCN1c1ccnc(-n2ccnc2)n1)Nc1ccc2c(c1)OCO2` (stereo not given) the same measures were greater than 100 nM and “inactive”.
In the case of `COc1ccc(NC(=O)CC2CCCCN2c2ccnc(-n3ccnc3)n2)cc1OC` (stereo not given), in test [2], the outcome was inactive. Also, in test [3], inhibition was half-maximal at 1800 nM (IC50).
`O=C(CC1CCCCN1c1ccnc(-n2ccnc2)n1)NC(c1ccccc1)c1ccccc1` (stereo not given): the result in test [2] was inactive.
In the case of `COc1cc(CNC(=O)CC2CCCCN2c2ccnc(-n3ccnc3)n2)cc(OC)c1OC` (stereo not given), in test [1], the 50% inhibitory concentration (IC50) is greater than 100 nM. Further, in test [2], the outcome was inactive.
In the case of `COc1ccc(CNC(=O)CC2CCCCN2c2ccnc(-n3ccnc3)n2)cc1OC` (stereo not given), the outcome in test [2] was inactive. Moreover, the IC50 in test [3] came to 110 nM.
For `COc1ccc(CNC(=O)CC2CCCCN2c2ccnc(-n3ccnc3)n2)cc1` (stereo not given) the same measures were “inactive” and 23 nM.
The corresponding values for `N#Cc1ccc(CNC(=O)CC2CCCCN2c2ccnc(-n3ccnc3)n2)cc1` (stereo not given) are “inactive” and greater than 1000 nM.
Take `CN(C)c1cccc2c(S(=O)(=O)N3CCN(c4ccnc(-n5ccnc5)n4)C(CC(=O)NCc4ccc5c(c4)OCO5)C3)cccc12` (stereo not given): the IC50 in test [1] came to 1.1 nM. Besides, the outcome in test [2] was inactive.
Regarding `O=C(CC1CCCCCN1c1ccnc(-n2ccnc2)n1)NCc1ccc2c(c1)OCO2` (stereo not given), the half-inhibitory concentration (IC50) in test [1] was found to be 2 nM. The outcome in test [2] was inactive.
In the case of `O=C(CC1CCCCN1c1ccnc(-n2ccnc2)n1)NCc1ccccc1` (stereo not given), the result in test [2] was inactive. The compound also came in with a concentration for half-maximal inhibition (IC50) in test [3] of 440 nM.
Take `NS(=O)(=O)c1ccc(CNC(=O)CC2CCCCN2c2ccnc(-n3ccnc3)n2)cc1` (stereo not given): the outcome in test [2] was inactive. The compound also came in with a concentration for half-maximal inhibition (IC50) in test [3] greater than 330 nM.
As for `Cc1cc(N2CCC[C@H]2C(=O)NCCc2ccc3c(c2)OCO3)nc(-n2ccnc2)n1`, the concentration for half-maximal inhibition (IC50) in test [1] was found to be 6400 nM. Besides, the result in test [2] was inactive.
In the case of `O=C(CC1CCCCN1c1ccnc(-n2ccnc2)n1)NCc1ccccn1` (stereo not given), the outcome in test [2] was inactive.
Turning to `Cc1ccc(CNC(=O)CC2CCCCN2c2ccnc(-n3ccnc3)n2)cc1` (stereo not given), the result in test [2] was inactive. For the same compound, the IC50 in test [3] was found to be 274 nM.
